Values after ≈ are worked out from the molar mass of the structure shown.
Tests used:
[1] = target: T1, GABA-A receptor; alpha-1/beta-2/gamma-2 (Homo sapiens, UniProt P14867+P18507+P47870); test: Positive allosteric modulation of human GABAA alpha1beta2gamma2 receptor expressed in Xenopus laevis oocytes by two-microelectrode voltage-clamp assay; type: cell-based, Oocyte
T1 sequence (P14867 whole entry): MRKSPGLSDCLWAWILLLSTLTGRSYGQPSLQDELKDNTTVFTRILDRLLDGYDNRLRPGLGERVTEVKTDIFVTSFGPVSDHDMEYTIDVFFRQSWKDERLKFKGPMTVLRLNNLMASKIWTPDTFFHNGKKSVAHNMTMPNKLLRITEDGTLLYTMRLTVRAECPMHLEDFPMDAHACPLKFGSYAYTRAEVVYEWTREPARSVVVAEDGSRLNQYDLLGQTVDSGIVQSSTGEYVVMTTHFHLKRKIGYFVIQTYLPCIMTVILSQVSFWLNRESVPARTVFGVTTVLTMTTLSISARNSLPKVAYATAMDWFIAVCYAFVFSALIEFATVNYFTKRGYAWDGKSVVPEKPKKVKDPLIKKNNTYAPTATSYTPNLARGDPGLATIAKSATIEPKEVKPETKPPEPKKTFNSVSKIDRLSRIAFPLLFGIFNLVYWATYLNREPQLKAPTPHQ
T1 sequence (P47870 whole entry): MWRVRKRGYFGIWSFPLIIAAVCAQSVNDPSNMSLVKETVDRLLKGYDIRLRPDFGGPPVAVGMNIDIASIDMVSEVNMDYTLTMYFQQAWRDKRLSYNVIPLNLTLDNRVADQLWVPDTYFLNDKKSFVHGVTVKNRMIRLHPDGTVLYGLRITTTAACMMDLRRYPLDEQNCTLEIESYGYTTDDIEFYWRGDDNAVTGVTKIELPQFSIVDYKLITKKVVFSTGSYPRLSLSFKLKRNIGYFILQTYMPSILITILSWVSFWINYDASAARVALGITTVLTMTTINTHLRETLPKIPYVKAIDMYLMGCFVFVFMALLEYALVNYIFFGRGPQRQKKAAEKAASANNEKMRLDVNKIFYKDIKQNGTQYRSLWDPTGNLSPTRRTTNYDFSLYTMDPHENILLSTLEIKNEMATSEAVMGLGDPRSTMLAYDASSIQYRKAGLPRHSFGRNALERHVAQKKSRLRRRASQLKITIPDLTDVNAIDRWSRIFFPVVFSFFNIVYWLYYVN
T1 sequence (P18507 whole entry): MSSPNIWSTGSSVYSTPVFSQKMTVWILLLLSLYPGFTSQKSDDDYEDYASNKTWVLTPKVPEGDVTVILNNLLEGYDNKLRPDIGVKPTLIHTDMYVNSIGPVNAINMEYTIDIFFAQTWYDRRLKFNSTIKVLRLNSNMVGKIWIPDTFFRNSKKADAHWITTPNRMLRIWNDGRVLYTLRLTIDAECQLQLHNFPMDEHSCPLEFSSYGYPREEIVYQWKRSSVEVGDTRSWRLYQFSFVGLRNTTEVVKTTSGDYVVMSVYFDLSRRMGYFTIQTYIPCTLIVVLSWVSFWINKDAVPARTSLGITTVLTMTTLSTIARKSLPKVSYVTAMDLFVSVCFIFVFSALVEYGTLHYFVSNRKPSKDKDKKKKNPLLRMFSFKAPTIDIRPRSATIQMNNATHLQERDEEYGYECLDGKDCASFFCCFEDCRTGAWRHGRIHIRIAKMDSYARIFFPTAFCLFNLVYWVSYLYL
Procedure, shortened: (§1)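 PAM activity measured as EC50 in Xenopus oocytes expressing α1β2γ2L or α2β1γ2L GABAA receptors.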

[2] = target: T2, Gamma-aminobutyric acid receptor subunit alpha-2/beta-1/gamma-2 (Homo sapiens, UniProt P18505+P18507+P47869); test: Positive allosteric modulation of human GABAA alpha2beta1gamma2 receptor expressed in Xenopus laevis oocytes by two-microelectrode voltage-clamp assay; type: cell-based, Oocyte; procedure, shortened: as §1
T2 sequence (P18507 whole entry): T1 sequence (P18507 whole entry)
T2 sequence (P18505 whole entry): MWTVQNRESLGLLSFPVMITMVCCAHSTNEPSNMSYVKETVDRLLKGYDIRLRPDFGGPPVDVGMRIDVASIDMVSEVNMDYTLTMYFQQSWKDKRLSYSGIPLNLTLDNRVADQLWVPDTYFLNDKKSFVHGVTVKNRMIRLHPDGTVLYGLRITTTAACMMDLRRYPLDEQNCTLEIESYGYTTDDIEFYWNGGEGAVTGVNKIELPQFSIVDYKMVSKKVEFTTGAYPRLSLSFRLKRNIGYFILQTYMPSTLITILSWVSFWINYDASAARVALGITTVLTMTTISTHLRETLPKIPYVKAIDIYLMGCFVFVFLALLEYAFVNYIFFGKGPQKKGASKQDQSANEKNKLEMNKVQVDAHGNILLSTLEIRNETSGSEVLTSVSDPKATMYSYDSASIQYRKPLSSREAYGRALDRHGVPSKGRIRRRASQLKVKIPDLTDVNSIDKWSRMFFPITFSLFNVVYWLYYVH
T2 sequence (P47869 whole entry): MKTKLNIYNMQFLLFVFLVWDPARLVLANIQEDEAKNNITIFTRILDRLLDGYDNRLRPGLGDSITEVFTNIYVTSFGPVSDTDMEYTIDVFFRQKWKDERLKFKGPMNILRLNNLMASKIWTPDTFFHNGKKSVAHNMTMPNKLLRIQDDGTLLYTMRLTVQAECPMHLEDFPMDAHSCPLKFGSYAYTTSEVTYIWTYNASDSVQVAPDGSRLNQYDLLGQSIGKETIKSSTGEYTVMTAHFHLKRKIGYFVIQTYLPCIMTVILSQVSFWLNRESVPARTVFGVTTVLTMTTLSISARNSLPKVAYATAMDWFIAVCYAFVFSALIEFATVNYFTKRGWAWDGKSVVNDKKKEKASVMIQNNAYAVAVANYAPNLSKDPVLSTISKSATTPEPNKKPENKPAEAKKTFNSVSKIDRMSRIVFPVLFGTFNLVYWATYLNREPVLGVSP

[3] = Solubility of the compound in 45% HPbetaCD; type: physicochemical
[4] = Oral availability in rat 3 mg/kg, po; type: ADME, organism-based; conditions: in vivo
Procedure, shortened: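 Rat oral bioavailability from dosing at 3 mg/kg p.o. and 1 mg/kg i.v.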

Mus musculus [5] = species on record: Mus musculus; test: Anxiolytic activity in mouse assessed as increase in time spent in open arm by elevated plus maze test; type: functional; conditions: read-out: MED
Procedure, shortened: (§2)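 Mice were dosed orally. Anxiolytic activity was tested in the elevated plus maze and reported as minimum effective dose. Anticonvulsant activity was tested against pentylenetetrazole-induced seizures and reported as ED50. Therapeutic indices were given for the anxiolytic and anticonvulsant read-outs against a preliminary mouse safety measure.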

Mus musculus [6] = test: Anticonvulsant activity in PTZ induced mouse administered orally; type: functional; conditions: route po; procedure, shortened: as §2
[7] = Therapeutic index, ratio of AD50 for mouse to MED for anxiolytic activity in mouse assessed as increase in time spent in open arm by elevated plus maze test; type: toxicity; conditions: read-out: TI; procedure, shortened: as §2
[8] = Therapeutic index, ratio of AD50 for mouse to ED50 for anticonvulsant activity in PTZ induced mouse administered orally; type: toxicity; conditions: in vivo, route po, read-out: TI; procedure, shortened: as §2
[9] = Brain concentration in mouse at 10 mg/kg po measured after 30 mins; type: ADME, organism-based; conditions: read-out: Ct
Procedure, shortened: (§3)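 Mice were given oral doses of 3, 10 or 30 mg/kg, with a vehicle group. Pentylenetetrazole was used to induce seizures. Percentages of animals with clonic seizure, tonic seizure and death were recorded. Plasma (ng/mL) and brain (ng/g) concentrations were measured in samples collected 30 min after administration.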

[10] = Brain concentration in mouse at 30 mg/kg po measured after 30 mins; type: ADME, organism-based; conditions: read-out: Ct; procedure, shortened: as §3
[11] = Plasma concentration in mouse at 30 mg/kg, po measured after 30 mins; type: ADME, organism-based; procedure, shortened: as §3
[12] = Brain concentration in mouse at 3 mg/kg po measured after 30 mins; type: ADME, organism-based; conditions: read-out: Ct; procedure, shortened: as §3
[13] = Plasma concentration in mouse at 3 mg/kg, po measured after 30 mins; type: ADME, organism-based; procedure, shortened: as §3
[14] = Plasma concentration in mouse at 10 mg/kg, po measured after 30 mins; type: ADME, organism-based; procedure, shortened: as §3
Mus musculus [15] = test: Anticonvulsant activity in PTZ induced mouse assessed as reduction in clonic seizure at 10 mg/kg,po (reference value: 100%); type: functional; design: scale not given: the % may be the effect or the level left; procedure, shortened: as §3
Mus musculus [16] = test: Anticonvulsant activity in PTZ induced mouse assessed as animal death at 3 mg/kg,po (reference value: 80%); type: functional; procedure, shortened: as §3
Mus musculus [17] = test: Anticonvulsant activity in PTZ induced mouse assessed as reduction in tonic seizure at 3 mg/kg,po (reference value: 80%); type: functional; design: scale not given: the % may be the effect or the level left; procedure, shortened: as §3
Mus musculus [18] = test: Anticonvulsant activity in PTZ induced mouse assessed as reduction in clonic seizure at 3 mg/kg,po (reference value: 100%); type: functional; design: scale not given: the % may be the effect or the level left; procedure, shortened: as §3

Structure (SMILES) | EC50 [1] | EC50 [2] | solubility [3] | bioavailability [4] | minimal effective dose (Mus musculus [5]) | ED50 (Mus musculus [6]) | selectivity ratio [7] | selectivity ratio [8] | concentration at 0.5 h [9] | concentration at 0.5 h [10] | concentration at 0.5 h [11] | concentration at 0.5 h [12] | concentration at 0.5 h [13] | concentration at 0.5 h [14] | Activity (Mus musculus [15]) | Activity (Mus musculus [16]) | Activity (Mus musculus [17]) | Activity (Mus musculus [18])
C[C@@]1(O)CC[C@@]2(C)[C@@H](CC[C@@H]3[C@@H]2CC[C@]2(C)[C@@H](c4cc(CO)on4)CC[C@@H]32)C1 | 1200 nM | 200 nM | 52 mM (≈ 20.2 mg/mL) | 77% | ≤ 0.3 mg/kg | 6 mg/kg | ≥ 127 | 6 | – | – | – | – | – | – | – | – | – | –
C[C@@]1(O)CC[C@H]2[C@H](CC[C@@H]3[C@@H]2CC[C@]2(C)[C@@H](C(=O)Cn4nccn4)CC[C@@H]32)C1 | – | – | – | – | – | – | – | – | 773 ng/g | 1960 ng/g | 1690 ng/mL | 87 ng/g | 87 ng/mL | 703 ng/mL | 20% | 30% | 40% | 90%

— ChEMBL document CHEMBL5260830, “Breakthroughs in neuroactive steroid drug discovery” (Bioorg Med Chem Lett, 2018)
